Source: ChEMBL document CHEMBL1139049, “Highly potent 3-pyrroline mechanism-based inhibitors of bovine plasma amine oxidase and mass spectrometric confirmation of cofactor derivatization” (Bioorg Med Chem, 2007)
Activity calls are given as the source filed them. The rule behind the calls is not given here.

Key:
[1] = (§1) Inhibition of BPAO after 20 mins by benzylamine assay; set-up: species or system Bos taurus
Summary of the method: (§2)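 Bovine plasma amine oxidase (~1 μM) preincubated with varying inhibitor concentrations at 30 °C in 50 mM sodium phosphate, pH 7.2. Aliquots taken over time were assayed for residual activity by the benzylamine assay, with benzaldehyde formation followed at 250 nm. The value is the concentration giving 50% inactivation at a fixed 20 min.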

Bos taurus [2] = species on record: Bos taurus; test: Ratio of kinact to Ki for BPAO
Summary of the method: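 Inactivation of ~1 μM BPAO by varying inhibitor concentrations, at 30 °C in 50 mM sodium phosphate, pH 7.2. Residual activity in time aliquots was read by benzylamine oxidation (benzaldehyde, 250 nm). Log activity versus time gave pseudo-first-order rates, and kinact and Ki were obtained from Kitz–Wilson plots.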

Bos taurus [3] = species on record: Bos taurus; test: Inhibition of BPAO assessed as redox cycling activity by NBT assay
Summary of the method: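 BPAO was inactivated by preincubation with inhibitor in 50 mM sodium phosphate, pH 7.2. The inactivated preparations were then tested for TPQ cofactor redox cycling by the standard sodium glycinate nitroblue tetrazolium staining assay.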

Bos taurus [4] = species on record: Bos taurus; test: as §1; summary of the method: as §2

| SMILES | IC50 [1] [µM] | Ratio (Bos taurus [2]) [mM⁻¹ min⁻¹] | Activity (Bos taurus [3]) | Ki [1] [µM] | Kinact (Bos taurus [4]) [min⁻¹] |
| --- | --- | --- | --- | --- | --- |
| C[n+]1ccc(C2=CCNC2)cc1 | > 1000 | – | – | – | – |
| C1=C(c2cccnc2)CNC1 | 1.5 | 24 | – | – | – |
| Fc1c(F)c(F)c(C2=CCNC2)c(F)c1F | 6.1 | 6 | Active | – | – |
| C1=C(c2ccc3ccccc3n2)CNC1 | 2.7 | 13 | – | – | – |
| C1=C(c2nccc3ccccc23)CNC1 | 0.86 | 40 | Active | – | – |
| C1=C(c2ccccn2)CNC1 | 0.75 | 65 | – | – | – |
| C1=C(c2ccncc2)CNC1 | 50 | 1.2 | Active | 76 | 0.091 |
| C[n+]1cccc(C2=CCNC2)c1 | 500 | – | – | – | – |
